Source: ChEMBL document CHEMBL3124809, “Back pocket flexibility provides group II p21-activated kinase (PAK) selectivity for type I 1/2 kinase inhibitors” (J Med Chem, 2014)
Converted amounts (≈) assume the structure as drawn. Values belong to the compound of their own block, whether it stands above or below them. The source made the active and inactive calls. No cut-off for these calls is given here.

Tests used:
[1] = molecular target: T1, Serine/threonine-protein kinase PAK 4 (Homo sapiens, UniProt O96013); test: Binding affinity to N-terminal GST-tagged recombinant human PAK4 kinase domain expressed in Escherichia coli using KKRNRRLSVA as substrate preincubated for 10 mins followed by ATP addition measured after 60 mins by FRET-based Z'Lyte assay
[2] = molecular target: Misshapen-like kinase 1 (Homo sapiens) (UniProt Q8N4C8); test: Inhibition of MINK1 (unknown origin) at 10 uM
Misshapen-like kinase 1 (Homo sapiens), sequence (Q8N4C8 whole entry, looked up): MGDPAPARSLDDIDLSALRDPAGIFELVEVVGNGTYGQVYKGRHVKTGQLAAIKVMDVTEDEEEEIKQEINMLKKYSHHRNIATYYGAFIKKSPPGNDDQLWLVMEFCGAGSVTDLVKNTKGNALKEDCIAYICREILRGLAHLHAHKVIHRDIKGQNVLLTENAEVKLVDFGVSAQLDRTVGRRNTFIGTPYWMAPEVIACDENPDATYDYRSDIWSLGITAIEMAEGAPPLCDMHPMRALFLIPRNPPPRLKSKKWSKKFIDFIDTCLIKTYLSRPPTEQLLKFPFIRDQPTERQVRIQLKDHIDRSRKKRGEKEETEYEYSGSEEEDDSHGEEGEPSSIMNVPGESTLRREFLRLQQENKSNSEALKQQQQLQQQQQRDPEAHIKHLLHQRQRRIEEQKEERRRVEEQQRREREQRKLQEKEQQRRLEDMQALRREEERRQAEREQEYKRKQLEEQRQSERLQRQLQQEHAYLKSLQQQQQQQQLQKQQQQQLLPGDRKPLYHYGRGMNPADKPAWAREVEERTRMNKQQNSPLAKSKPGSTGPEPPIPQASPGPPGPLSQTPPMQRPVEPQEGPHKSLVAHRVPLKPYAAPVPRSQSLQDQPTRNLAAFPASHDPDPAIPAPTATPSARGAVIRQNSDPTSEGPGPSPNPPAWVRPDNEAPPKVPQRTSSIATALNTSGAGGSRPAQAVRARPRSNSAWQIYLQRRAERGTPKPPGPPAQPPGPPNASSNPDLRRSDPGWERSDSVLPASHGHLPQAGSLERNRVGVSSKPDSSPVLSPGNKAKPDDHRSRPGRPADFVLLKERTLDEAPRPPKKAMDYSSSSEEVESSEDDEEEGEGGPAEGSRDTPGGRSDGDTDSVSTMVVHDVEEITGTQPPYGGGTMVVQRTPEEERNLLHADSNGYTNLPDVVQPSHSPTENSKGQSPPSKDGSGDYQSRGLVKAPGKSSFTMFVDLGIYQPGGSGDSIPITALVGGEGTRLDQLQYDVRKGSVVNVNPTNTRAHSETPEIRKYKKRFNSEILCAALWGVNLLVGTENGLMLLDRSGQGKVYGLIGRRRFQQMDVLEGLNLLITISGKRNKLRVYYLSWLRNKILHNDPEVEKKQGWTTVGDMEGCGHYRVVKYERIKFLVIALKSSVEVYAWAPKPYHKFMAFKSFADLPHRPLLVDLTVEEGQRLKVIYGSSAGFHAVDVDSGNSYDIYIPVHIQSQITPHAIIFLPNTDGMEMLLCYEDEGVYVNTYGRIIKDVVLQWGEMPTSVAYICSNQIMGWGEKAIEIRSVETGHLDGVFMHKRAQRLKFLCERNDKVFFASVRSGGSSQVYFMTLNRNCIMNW

[3] = molecular target: Mitogen-activated protein kinase kinase kinase kinase 5 (Homo sapiens) (UniProt Q9Y4K4); test: Inhibition of KHS1 (unknown origin) at 10 uM
Mitogen-activated protein kinase kinase kinase kinase 5 (Homo sapiens), sequence (Q9Y4K4 whole entry, looked up): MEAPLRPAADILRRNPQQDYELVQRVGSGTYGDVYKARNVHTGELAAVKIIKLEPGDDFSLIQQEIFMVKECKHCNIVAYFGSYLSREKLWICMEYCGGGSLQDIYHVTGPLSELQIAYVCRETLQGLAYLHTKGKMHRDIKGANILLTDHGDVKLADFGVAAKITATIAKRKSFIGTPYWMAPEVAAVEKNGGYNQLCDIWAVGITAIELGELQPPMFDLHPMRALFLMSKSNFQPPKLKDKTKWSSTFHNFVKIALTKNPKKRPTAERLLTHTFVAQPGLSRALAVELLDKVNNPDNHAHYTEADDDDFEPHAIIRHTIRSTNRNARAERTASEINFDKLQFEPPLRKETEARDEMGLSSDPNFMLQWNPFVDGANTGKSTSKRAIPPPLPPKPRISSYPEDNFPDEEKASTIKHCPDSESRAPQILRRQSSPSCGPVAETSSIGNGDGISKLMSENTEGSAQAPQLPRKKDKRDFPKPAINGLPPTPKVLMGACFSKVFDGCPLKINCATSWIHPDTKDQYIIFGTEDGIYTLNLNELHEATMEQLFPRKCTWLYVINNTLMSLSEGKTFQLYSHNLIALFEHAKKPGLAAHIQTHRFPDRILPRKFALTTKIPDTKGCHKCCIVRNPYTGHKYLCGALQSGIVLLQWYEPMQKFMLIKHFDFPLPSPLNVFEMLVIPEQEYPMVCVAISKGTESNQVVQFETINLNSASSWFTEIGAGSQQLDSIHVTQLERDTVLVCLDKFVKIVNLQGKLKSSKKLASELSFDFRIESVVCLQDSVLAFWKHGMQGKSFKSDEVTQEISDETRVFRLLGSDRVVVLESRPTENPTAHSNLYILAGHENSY

[4] = molecular target: Mitogen-activated protein kinase kinase kinase 14 (Homo sapiens) (UniProt Q99558); test: Inhibition of NIK (unknown origin) at 10 uM
Mitogen-activated protein kinase kinase kinase 14 (Homo sapiens), sequence (Q99558 whole entry, looked up): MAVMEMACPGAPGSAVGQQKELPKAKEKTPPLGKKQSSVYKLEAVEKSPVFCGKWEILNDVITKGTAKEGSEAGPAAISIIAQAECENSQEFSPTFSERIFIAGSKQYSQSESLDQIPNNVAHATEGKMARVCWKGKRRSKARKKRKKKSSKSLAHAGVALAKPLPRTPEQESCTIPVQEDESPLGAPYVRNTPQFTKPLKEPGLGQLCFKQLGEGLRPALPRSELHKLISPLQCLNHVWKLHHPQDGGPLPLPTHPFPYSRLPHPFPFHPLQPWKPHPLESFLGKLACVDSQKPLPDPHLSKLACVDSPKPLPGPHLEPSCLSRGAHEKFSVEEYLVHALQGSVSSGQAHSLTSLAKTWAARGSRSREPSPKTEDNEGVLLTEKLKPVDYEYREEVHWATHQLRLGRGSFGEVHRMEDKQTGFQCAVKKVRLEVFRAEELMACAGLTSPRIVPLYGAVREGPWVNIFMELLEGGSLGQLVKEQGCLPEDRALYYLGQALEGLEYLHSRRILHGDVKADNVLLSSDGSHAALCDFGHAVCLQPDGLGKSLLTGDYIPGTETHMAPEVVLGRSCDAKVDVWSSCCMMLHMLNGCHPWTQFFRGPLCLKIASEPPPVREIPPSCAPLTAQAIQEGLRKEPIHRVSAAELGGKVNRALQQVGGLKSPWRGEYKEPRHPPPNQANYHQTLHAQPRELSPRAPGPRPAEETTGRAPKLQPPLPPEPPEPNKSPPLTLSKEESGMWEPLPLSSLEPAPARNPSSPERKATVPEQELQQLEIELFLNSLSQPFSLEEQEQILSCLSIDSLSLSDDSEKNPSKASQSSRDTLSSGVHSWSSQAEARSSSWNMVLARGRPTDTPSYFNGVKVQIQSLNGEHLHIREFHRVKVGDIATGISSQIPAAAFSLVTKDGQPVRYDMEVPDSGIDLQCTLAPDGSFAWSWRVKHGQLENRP

[5] = molecular target: T1, Serine/threonine-protein kinase PAK 4; conditions: 10 uM
[6] = molecular target: T2, Tyrosine-protein kinase JAK3 (Homo sapiens) (UniProt P52333); test: Inhibition of JAK3 (unknown origin) at 10 uM
T2 sequence (whole entry): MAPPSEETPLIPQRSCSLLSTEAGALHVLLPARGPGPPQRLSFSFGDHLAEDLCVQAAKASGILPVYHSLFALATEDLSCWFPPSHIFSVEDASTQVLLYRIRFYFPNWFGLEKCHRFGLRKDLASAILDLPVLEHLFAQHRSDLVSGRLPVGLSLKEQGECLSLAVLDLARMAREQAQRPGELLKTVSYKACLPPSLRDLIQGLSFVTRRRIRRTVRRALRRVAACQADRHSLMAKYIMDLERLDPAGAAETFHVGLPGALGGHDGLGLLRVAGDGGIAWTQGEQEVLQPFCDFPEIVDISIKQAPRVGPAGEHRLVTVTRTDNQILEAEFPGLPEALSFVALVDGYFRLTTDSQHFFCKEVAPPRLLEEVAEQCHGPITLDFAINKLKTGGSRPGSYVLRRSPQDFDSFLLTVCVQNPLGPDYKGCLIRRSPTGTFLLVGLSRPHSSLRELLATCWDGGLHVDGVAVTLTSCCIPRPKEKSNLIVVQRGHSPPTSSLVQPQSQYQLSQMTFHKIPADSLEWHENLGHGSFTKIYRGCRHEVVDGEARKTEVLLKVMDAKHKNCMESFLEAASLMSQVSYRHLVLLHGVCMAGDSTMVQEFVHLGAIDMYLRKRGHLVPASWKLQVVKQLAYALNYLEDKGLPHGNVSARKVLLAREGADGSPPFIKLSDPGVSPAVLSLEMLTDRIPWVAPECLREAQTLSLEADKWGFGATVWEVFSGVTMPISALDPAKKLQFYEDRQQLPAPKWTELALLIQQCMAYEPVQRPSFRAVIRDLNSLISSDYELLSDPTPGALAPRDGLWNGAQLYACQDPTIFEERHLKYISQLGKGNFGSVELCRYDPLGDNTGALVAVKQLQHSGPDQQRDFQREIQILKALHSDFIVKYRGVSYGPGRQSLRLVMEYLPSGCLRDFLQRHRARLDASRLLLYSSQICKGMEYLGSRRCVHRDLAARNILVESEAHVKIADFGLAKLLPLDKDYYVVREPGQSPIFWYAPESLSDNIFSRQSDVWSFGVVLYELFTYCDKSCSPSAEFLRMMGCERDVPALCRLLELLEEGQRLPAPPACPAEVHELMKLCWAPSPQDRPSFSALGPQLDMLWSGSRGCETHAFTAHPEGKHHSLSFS

[7] = molecular target: Serine/threonine-protein kinase PAK 1 (Homo sapiens, UniProt Q13153); test: Binding affinity to N-terminal GST-His-tagged recombinant human PAK1 kinase domain expressed in Escherichia coli BL21 using KKRNRRLSVA as sustrate preincubated for 10 mins followed by ATP addition measured after 60 mins by FRET-based Z'Lyte assay
Serine/threonine-protein kinase PAK 1, sequence (Q13153 whole entry, the tested form may be a part): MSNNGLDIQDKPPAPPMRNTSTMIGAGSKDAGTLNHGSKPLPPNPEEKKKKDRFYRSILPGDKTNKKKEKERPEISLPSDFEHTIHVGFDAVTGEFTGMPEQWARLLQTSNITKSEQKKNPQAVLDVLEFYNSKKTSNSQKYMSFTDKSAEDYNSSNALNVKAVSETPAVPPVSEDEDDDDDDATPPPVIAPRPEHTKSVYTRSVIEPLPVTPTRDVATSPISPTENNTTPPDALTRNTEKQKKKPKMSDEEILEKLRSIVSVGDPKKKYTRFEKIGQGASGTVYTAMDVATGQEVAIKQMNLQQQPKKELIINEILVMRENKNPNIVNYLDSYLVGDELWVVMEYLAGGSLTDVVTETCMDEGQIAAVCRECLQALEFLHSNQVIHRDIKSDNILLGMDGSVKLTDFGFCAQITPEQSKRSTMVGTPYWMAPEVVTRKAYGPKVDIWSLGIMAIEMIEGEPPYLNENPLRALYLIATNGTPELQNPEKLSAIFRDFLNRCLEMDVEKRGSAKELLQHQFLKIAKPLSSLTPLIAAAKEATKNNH

[8] = molecular target: Mitogen-activated protein kinase kinase kinase kinase 4 (Homo sapiens) (UniProt O95819); test: Inhibition of MAP4K4 (unknown origin) at 10 uM
Mitogen-activated protein kinase kinase kinase kinase 4 (Homo sapiens), sequence (O95819 2-1239 limits assumed): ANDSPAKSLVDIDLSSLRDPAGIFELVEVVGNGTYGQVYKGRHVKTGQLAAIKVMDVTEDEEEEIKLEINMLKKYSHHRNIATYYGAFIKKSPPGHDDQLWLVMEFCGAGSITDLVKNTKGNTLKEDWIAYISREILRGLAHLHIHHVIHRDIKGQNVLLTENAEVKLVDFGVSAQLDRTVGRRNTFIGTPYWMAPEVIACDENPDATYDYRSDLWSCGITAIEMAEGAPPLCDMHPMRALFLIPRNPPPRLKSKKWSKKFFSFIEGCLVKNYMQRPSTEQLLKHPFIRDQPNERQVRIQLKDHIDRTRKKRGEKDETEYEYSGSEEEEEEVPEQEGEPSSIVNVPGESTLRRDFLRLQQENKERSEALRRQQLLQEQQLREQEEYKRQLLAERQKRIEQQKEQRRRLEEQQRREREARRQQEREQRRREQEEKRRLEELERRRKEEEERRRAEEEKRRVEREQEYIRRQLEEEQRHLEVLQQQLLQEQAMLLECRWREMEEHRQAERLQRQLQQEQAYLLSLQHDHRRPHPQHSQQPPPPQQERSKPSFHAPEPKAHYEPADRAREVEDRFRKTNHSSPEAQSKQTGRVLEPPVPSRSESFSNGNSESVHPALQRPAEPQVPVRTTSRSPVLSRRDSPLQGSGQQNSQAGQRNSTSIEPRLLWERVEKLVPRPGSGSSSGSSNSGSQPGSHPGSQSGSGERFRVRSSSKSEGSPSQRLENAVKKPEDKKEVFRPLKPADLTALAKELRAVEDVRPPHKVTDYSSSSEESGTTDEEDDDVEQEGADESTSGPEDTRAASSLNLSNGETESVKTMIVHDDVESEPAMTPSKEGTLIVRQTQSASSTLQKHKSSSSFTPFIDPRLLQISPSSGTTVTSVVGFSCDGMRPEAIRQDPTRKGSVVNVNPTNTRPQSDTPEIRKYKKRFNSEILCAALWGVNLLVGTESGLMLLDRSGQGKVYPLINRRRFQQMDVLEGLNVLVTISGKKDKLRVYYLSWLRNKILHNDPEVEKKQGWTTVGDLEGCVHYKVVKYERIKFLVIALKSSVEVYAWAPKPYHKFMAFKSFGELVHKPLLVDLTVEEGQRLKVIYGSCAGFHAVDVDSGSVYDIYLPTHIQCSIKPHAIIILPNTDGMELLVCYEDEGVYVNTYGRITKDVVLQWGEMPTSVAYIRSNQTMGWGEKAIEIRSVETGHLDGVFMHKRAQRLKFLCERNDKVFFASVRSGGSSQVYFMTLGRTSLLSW

[9] = molecular target: Mitogen-activated protein kinase kinase kinase 14 (Homo sapiens) (UniProt Q99558); test: Inhibition of NIK (unknown origin) at 1 uM
[10] = molecular target: Mitogen-activated protein kinase kinase kinase kinase 4 (Homo sapiens) (UniProt O95819); test: Inhibition of MAP4K4 (unknown origin) at 1 uM
[11] = molecular target: Misshapen-like kinase 1 (Homo sapiens) (UniProt Q8N4C8); test: Inhibition of MINK1 (unknown origin) at 1 uM
[12] = molecular target: T2, Tyrosine-protein kinase JAK3 (Homo sapiens); test: Inhibition of JAK3 (unknown origin) at 1 uM
[13] = molecular target: Mitogen-activated protein kinase kinase kinase kinase 5 (Homo sapiens) (UniProt Q9Y4K4); test: Inhibition of KHS1 (unknown origin) at 1 uM
[14] = molecular target: T1, Serine/threonine-protein kinase PAK 4; test: Inhibition of PAK4 (unknown origin) at 1 uM
[15] = Cytotoxicity against human MDA-MB-436 cells assessed as reduction in cell viability after 24 to 48 hrs by Celltiter-glo luminescence assay; format: functional, cell-based
Procedure, shortened: (§1)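 Cells sparsely plated in 96-well plates and allowed to adhere, then given DMSO or compound (0.1, 1, 10, 50 μM) for 24 and 48 h. Metabolically active cells quantified by CellTiter-Glo luminescence. MDA-MB-436 grown in DMEM/10% FBS; MCF10A PIK3CA (one endogenous H1047R allele) in DMEM/F12 with 5% horse serum, insulin, hydrocortisone.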

[16] = Plasma protein binding in human plasma; format: ADME, cell-free; conditions: read-out: PPB (converted)
[17] = molecular target: T1, Serine/threonine-protein kinase PAK 4; test: Inhibition of PAK4 (unknown origin)
[18] = molecular target: T3, Serine/threonine-protein kinase PAK 5 (Homo sapiens, UniProt Q9P286); test: Inhibition of PAK5 (unknown origin)
[19] = Apparent permeability across apical to basolateral side in MDCK cells; format: ADME, cell-based, Canis lupus familiaris; conditions: dog
[20] = molecular target: Serine/threonine-protein kinase PAK 3 (Homo sapiens, UniProt O75914); test: Inhibition of PAK3 (unknown origin)
[21] = Antiinvasive activity against human MDA-MB-436 cells assessed as reduction of wound density at 1 uM after 80 hrs by matrigel assay; format: functional; parameters: scale not given: the % may be the effect or the level left
[22] = Lipophilicity, log D of the compound at pH 7.4; format: physicochemical; conditions: buffer
[23] = Antimigratory activity in human MCF10A cells harboring PIK3CA H1047R mutant assessed as reduced wound density at >10 uM after 20 hrs by wound healing assay; format: functional, MCF-10A; parameters: scale not given: the % may be the effect or the level left
Procedure, shortened: (§2)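 Monolayer of 40 000 cells per well, grown overnight, scratched with WoundMaker, washed twice with warm medium, then given medium with DMSO or compound (0.1, 1, 10, 50 μM). Relative wound density from phase-contrast time-lapse images, collected and quantified every 2 h on IncuCyte.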

[24] = Antiinvasive activity against human MCF10A cells harboring PIK3CA H1047R mutant assessed as reduction of wound density at 10 uM after 48 hrs by matrigel assay; format: functional, MCF-10A; parameters: scale not given: the % may be the effect or the level left
[25] = molecular target: T4, Ephrin type-B receptor 1 (Homo sapiens, UniProt P54762); test: Inhibition of EphB1 (unknown origin)
T4 sequence (P54762 whole entry): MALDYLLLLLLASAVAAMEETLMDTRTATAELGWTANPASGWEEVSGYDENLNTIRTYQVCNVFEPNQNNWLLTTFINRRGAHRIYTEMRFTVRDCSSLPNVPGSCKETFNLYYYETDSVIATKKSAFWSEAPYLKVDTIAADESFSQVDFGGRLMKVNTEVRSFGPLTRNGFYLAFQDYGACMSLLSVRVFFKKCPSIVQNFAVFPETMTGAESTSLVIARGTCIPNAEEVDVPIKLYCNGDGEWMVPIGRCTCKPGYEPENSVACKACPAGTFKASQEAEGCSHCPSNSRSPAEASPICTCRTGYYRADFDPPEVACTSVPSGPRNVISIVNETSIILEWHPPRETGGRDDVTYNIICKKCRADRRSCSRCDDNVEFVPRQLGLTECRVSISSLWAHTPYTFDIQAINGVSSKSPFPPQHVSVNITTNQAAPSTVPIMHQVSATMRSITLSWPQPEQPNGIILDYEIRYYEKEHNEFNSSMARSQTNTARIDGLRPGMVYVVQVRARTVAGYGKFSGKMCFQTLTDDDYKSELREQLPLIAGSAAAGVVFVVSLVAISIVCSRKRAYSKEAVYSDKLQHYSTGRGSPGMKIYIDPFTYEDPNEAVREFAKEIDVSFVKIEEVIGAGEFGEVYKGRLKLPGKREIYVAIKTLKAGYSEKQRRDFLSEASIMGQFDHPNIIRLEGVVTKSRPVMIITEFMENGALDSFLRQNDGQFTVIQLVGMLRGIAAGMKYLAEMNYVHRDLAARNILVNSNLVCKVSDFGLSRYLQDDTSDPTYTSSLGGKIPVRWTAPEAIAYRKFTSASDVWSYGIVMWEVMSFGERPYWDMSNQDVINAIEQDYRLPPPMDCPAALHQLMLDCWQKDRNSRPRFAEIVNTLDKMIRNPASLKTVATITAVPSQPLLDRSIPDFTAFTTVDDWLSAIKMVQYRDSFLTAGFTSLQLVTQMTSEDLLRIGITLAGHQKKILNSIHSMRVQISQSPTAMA

[26] = molecular target: T3, Serine/threonine-protein kinase PAK 5; test: Inhibition of PAK5 (unknown origin) at 0.1 uM
[27] = Cytotoxicity against human MCF10A cells harboring PIK3CA H1047R mutant cells assessed as reduction in cell viability at 10 uM after 24 to 48 hrs by Celltiter-glo luminescence assay; format: functional, MCF-10A; procedure, shortened: as §1
[28] = tested on: MCF-10A; test: Cytotoxicity against human MCF10A cells harboring PIK3CA H1047R mutant cells assessed as reduction in cell viability at 50 uM after 24 to 48 hrs by Celltiter-glo luminescence assay; format: functional, cell-based; procedure, shortened: as §1
[29] = molecular target: Serine/threonine-protein kinase PAK 2 (Homo sapiens, UniProt Q13177); test: Inhibition of PAK2 (unknown origin)
[30] = molecular target: T5, Serine/threonine-protein kinase PAK 6 (Homo sapiens, UniProt Q9NQU5); test: Inhibition of PAK6 (unknown origin) at 0.1 uM
[31] = molecular target: T5, Serine/threonine-protein kinase PAK 6; test: Inhibition of PAK6 (unknown origin)
[32] = Kinetic solubility of the compound; format: physicochemical; conditions: read-out: Kinetic_solubility
[33] = tested on: MDA-MB-436; test: Antiinvasive activity against human MDA-MB-436 cells assessed as reduction of wound density after 80 hrs by matrigel assay; format: functional, cell-based
[34] = Thermodynamic solubility of the compound; format: physicochemical; conditions: read-out: Therm_solubility
[35] = Cytotoxicity against human MDA-MB-436 cells assessed as reduction in cell viability at 10 uM after 24 to 48 hrs by Celltiter-glo luminescence assay; format: functional; procedure, shortened: as §1
[36] = Antimigratory activity in human MDA-MB-436 cells assessed as reduction in wound density at >10 uM after 1 to 24 hrs by wound healing assay; format: functional; parameters: scale not given: the % may be the effect or the level left; procedure, shortened: as §2
[37] = tested on: MDA-MB-436; test: Antiinvasive activity against human MDA-MB-436 cells assessed as complete wound closure at 0.1 to 50 uM after 80 hrs by matrigel assay; format: functional, cell-based
[38] = molecular target: T1, Serine/threonine-protein kinase PAK 4; conditions: 0.1 uM
[39] = tested on: MDA-MB-436; test: Cytotoxicity against human MDA-MB-436 cells assessed as reduction in cell viability at 50 uM after 24 to 48 hrs by Celltiter-glo luminescence assay; format: functional, cell-based; procedure, shortened: as §1
[40] = tested on: MCF-10A; test: Antiinvasive activity against human MCF10A cells harboring PIK3CA H1047R mutant assessed as complete wound closure at 0.1 to 50 uM after 40 hrs by matrigel assay; format: functional, cell-based

Compound: COCCNc1nc2ccc(C#CC(C)(C)O)cc2n1-c1ccnc(N)n1
Ki [1]: 140 nM
inhibition [2]: 32%
inhibition [3]: 88%
inhibition [4]: 84%
inhibition [5]: 97%
inhibition [6]: 31%
Ki [7]: > 4500 nM
inhibition [8]: 40%

Compound: Cc1nc2ccc(C#CC(C)(O)c3ncccn3)cc2n1-c1ncnc(N)n1 (racemic)
Ki [1]: > 2900 nM
Ki [7]: > 4500 nM

Compound: Cc1nc2ccc(C#CC3(O)COC3)cc2n1-c1ncnc(N)n1
Ki [1]: > 2900 nM
Ki [7]: > 4500 nM

Compound: Cc1nc2ccc(C#CC3(O)CCCCC3)cc2n1-c1ncnc(N)n1
Ki [1]: 68 nM
inhibition [9]: 56%
inhibition [10]: 4%
inhibition [11]: 6%
inhibition [12]: -2%
inhibition [13]: 44%
inhibition [14]: 91%

Compound: CCNc1nc2ccc(C#CC(C)(C)O)cc2n1-c1ncnc(N)n1
Ki [1]: 60 nM
Ki [7]: > 4500 nM

Compound: Cc1nc(Nc2n[nH]c3c2CN(C(=O)N[C@H](CN(C)C)c2ccccc2)C3(C)C)c2sccc2n1 [PF-03758309]
IC50 [15]: 0.79 nM

Second part, led by results:

Ki [1]: > 2900 nM
Ki [7]: > 4500 nM
Compound: Cc1nc2ccc(C#CC3(O)CCCOC3)cc2n1-c1ncnc(N)n1 (racemic)

Ki [1]: 1300 nM
Ki [7]: > 4500 nM
Compound: CC(C)(O)C#Cc1ccc2cnn(-c3cc(N)ncn3)c2c1

fraction unbound [16]: 0.04
IC50 [17]: 7.5 nM
IC50 [18]: 126 nM
Papp A→B [19]: 22.2 ×10⁻⁶ cm/s
IC50 [20]: > 10000 nM
inhibition [9]: 46%
logD [22]: 3.6
inhibition [10]: -4%
IC50 [25]: > 10000 nM
inhibition [26]: > 60%
IC50 [29]: 970 nM
inhibition [11]: 5%
inhibition [30]: > 60%
IC50 [31]: 36 nM
solubility kinetic [32]: 30 µM (≈ 12.2 µg/mL)
solubility thermodynamic [34]: 6.3 µM (≈ 2.56 µg/mL)
inhibition [12]: -1%
inhibition [13]: 14%
inhibition [38]: > 60%
inhibition [14]: 100%
Compound: COCCNc1nc2ccc(C#CC3(O)CCCCC3)cc2n1-c1ccnc(N)n1
Activity [21]: 50%
Activity [23]: 50%
Activity [24]: 50%
Activity [27]: 50%
Activity [28]: Active
Activity [33]: Dose-dependent effect
Activity [35]: 50%
Activity [36]: 50%
Activity [37]: inactive
Activity [39]: Active
Activity [40]: Active
